ChEMBL document CHEMBL1159061, “Synthesis and biological properties of iron chelators based on a bis-2-(2-hydroxy-phenyl)-thiazole-4-carboxamide or -thiocarboxamide (BHPTC) scaffold” (Bioorg Med Chem, 2010)
pIC50: −log10 of the molar value. Active and inactive are the calls of the source. No cut-off for these calls is given here.

test system: HepaRG; experiment: Cytotoxicity against human HepaRG cells assessed as increase in extracellular LDH release at >100 uM after 72 hrs in presence of iron(3); format: functional, cell-based; conditions: not given

Row | SMILES | Activity
1 | O=C(O)c1ccc(O)c(-c2nc(C(=S)NCCOCCOCCNC(=S)c3csc(-c4cc(C(=O)O)ccc4O)n3)cs2)c1 | Active

test system: SK-OV-3; experiment: Antiproliferative activity against human SKOV3 cells at 1 uM after 72 hrs by MTS assay; format: functional; conditions: SK-OV-3, 72 h
In short: (§1)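 Cells grown under 5% CO2: KB and HepG2 in DMEM with 10% FCS, penicillin, streptomycin and fungizone; HCT116, HT29, HCT15, MCF7, MCF7R, SK-OV3, PC-3, A549, HL60, K562 and SF268 in RPMI. Cells were plated in 96-well plates and dosed 24 h later from DMSO stocks (controls 1% DMSO final). After 72 h, MTS was added for 3 h at 37 °C and absorbance read at 490 nm. Inhibition = (1 − OD treated/OD control)×100, in triplicate.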

Row | SMILES | inhibition at 1 µM
2 | O=C(O)c1ccc(O)c(-c2nc(C(=S)NCCOCCOCCNC(=S)c3csc(-c4cc(C(=O)O)ccc4O)n3)cs2)c1 | 3%

test system: HepG2; experiment: Antiproliferative activity against human HepG2 cells at 10 uM after 72 hrs by MTS assay; format: functional; conditions: HepG2, 72 h; in short: as §1

Row | SMILES | inhibition at 10 µM
3 | O=C(O)c1ccc(O)c(-c2nc(C(=S)NCCOCCOCCNC(=S)c3csc(-c4cc(C(=O)O)ccc4O)n3)cs2)c1 | 0%

test system: A549; experiment: Antiproliferative activity against human A549 cells at 1 uM after 72 hrs by MTS assay; format: functional; conditions: A549, 72 h; in short: as §1

Row | SMILES | inhibition at 1 µM
4 | O=C(O)c1ccc(O)c(-c2nc(C(=S)NCCOCCOCCNC(=S)c3csc(-c4cc(C(=O)O)ccc4O)n3)cs2)c1 | 0%

test system: PC-3; experiment: Antiproliferative activity against human PC3 cells at 1 uM after 72 hrs by MTS assay; format: functional; conditions: PC-3, 72 h; in short: as §1

Row | SMILES | inhibition at 1 µM
5 | O=C(O)c1ccc(O)c(-c2nc(C(=S)NCCOCCOCCNC(=S)c3csc(-c4cc(C(=O)O)ccc4O)n3)cs2)c1 | 0%

test system: K562; experiment: Antiproliferative activity against human K562 cells at 1 uM after 72 hrs by MTS assay; format: functional; conditions: K562, 72 h; in short: as §1

Row | SMILES | inhibition at 1 µM
6 | O=C(O)c1ccc(O)c(-c2nc(C(=S)NCCOCCOCCNC(=S)c3csc(-c4cc(C(=O)O)ccc4O)n3)cs2)c1 | 0%

test system: SK-OV-3; experiment: Antiproliferative activity against human SKOV3 cells at 10 uM after 72 hrs by MTS assay; format: functional; conditions: SK-OV-3, 72 h; in short: as §1

Row | SMILES | inhibition at 10 µM
7 | O=C(O)c1ccc(O)c(-c2nc(C(=S)NCCOCCOCCNC(=S)c3csc(-c4cc(C(=O)O)ccc4O)n3)cs2)c1 | 2%

test system: A549; experiment: Antiproliferative activity against human A549 cells at 10 uM after 72 hrs by MTS assay; format: functional; conditions: A549, 72 h; in short: as §1

Row | SMILES | inhibition at 10 µM
8 | O=C(O)c1ccc(O)c(-c2nc(C(=S)NCCOCCOCCNC(=S)c3csc(-c4cc(C(=O)O)ccc4O)n3)cs2)c1 | 7%

test system: SF-268; experiment: Antiproliferative activity against human SF268 cells at 10 uM after 72 hrs by MTS assay; format: functional; conditions: SF-268, 72 h; in short: as §1

Row | SMILES | inhibition at 10 µM
9 | O=C(O)c1ccc(O)c(-c2nc(C(=S)NCCOCCOCCNC(=S)c3csc(-c4cc(C(=O)O)ccc4O)n3)cs2)c1 | 5%

test system: SF-268; experiment: Antiproliferative activity against human SF268 cells at 1 uM after 72 hrs by MTS assay; format: functional; conditions: SF-268, 72 h; in short: as §1

Row | SMILES | inhibition at 1 µM
10 | O=C(O)c1ccc(O)c(-c2nc(C(=S)NCCOCCOCCNC(=S)c3csc(-c4cc(C(=O)O)ccc4O)n3)cs2)c1 | 0%

test system: HCT-15; experiment: Antiproliferative activity against human HCT15 cells at 10 uM after 72 hrs by MTS assay; format: functional; conditions: HCT-15, 72 h; in short: as §1

Row | SMILES | inhibition at 10 µM
11 | O=C(O)c1ccc(O)c(-c2nc(C(=S)NCCOCCOCCNC(=S)c3csc(-c4cc(C(=O)O)ccc4O)n3)cs2)c1 | 8%

test system: KB; experiment: Antiproliferative activity against human KB cells at 10 uM after 72 hrs by MTS assay; format: functional; conditions: not given; in short: as §1

Row | SMILES | inhibition at 10 µM
12 | O=C(O)c1ccc(O)c(-c2nc(C(=S)NCCOCCOCCNC(=S)c3csc(-c4cc(C(=O)O)ccc4O)n3)cs2)c1 | 0%

test system: HL-60; experiment: Antiproliferative activity against human HL60 cells at 1 uM after 72 hrs by MTS assay; format: functional; conditions: HL-60, 72 h; in short: as §1

Row | SMILES | inhibition at 1 µM
13 | O=C(O)c1ccc(O)c(-c2nc(C(=S)NCCOCCOCCNC(=S)c3csc(-c4cc(C(=O)O)ccc4O)n3)cs2)c1 | 0%

test system: HepG2; experiment: Antiproliferative activity against human HepG2 cells at 1 uM after 72 hrs by MTS assay; format: functional; conditions: HepG2, 72 h; in short: as §1

Row | SMILES | inhibition at 1 µM
14 | O=C(O)c1ccc(O)c(-c2nc(C(=S)NCCOCCOCCNC(=S)c3csc(-c4cc(C(=O)O)ccc4O)n3)cs2)c1 | 0%

test system: HL-60; experiment: Antiproliferative activity against human HL60 cells at 10 uM after 72 hrs by MTS assay; format: functional; conditions: HL-60, 72 h; in short: as §1

Row | SMILES | inhibition at 10 µM
15 | O=C(O)c1ccc(O)c(-c2nc(C(=S)NCCOCCOCCNC(=S)c3csc(-c4cc(C(=O)O)ccc4O)n3)cs2)c1 | 0%

test system: MCF7; experiment: Antiproliferative activity against doxorubicin-resistant human MCF7 cells at 10 uM after 72 hrs by MTS assay; format: functional; conditions: MCF7, 72 h; in short: as §1

Row | SMILES | inhibition at 10 µM
16 | O=C(O)c1ccc(O)c(-c2nc(C(=S)NCCOCCOCCNC(=S)c3csc(-c4cc(C(=O)O)ccc4O)n3)cs2)c1 | 1%

test system: HCT-15; experiment: Antiproliferative activity against human HCT15 cells at 1 uM after 72 hrs by MTS assay; format: functional; conditions: HCT-15, 72 h; in short: as §1

Row | SMILES | inhibition at 1 µM
17 | O=C(O)c1ccc(O)c(-c2nc(C(=S)NCCOCCOCCNC(=S)c3csc(-c4cc(C(=O)O)ccc4O)n3)cs2)c1 | 0%

test system: MCF7; experiment: Antiproliferative activity against human MCF7 cells at 1 uM after 72 hrs by MTS assay; format: functional; conditions: MCF7, 72 h; in short: as §1

Row | SMILES | inhibition at 1 µM
18 | O=C(O)c1ccc(O)c(-c2nc(C(=S)NCCOCCOCCNC(=S)c3csc(-c4cc(C(=O)O)ccc4O)n3)cs2)c1 | 0%

test system: HT-29; experiment: Antiproliferative activity against human HT-29 cells at 1 uM after 72 hrs by MTS assay; format: functional; conditions: HT-29, 72 h; in short: as §1

Row | SMILES | inhibition at 1 µM
19 | O=C(O)c1ccc(O)c(-c2nc(C(=S)NCCOCCOCCNC(=S)c3csc(-c4cc(C(=O)O)ccc4O)n3)cs2)c1 | 0%

test system: not listed separately; experiment: Induction of iron chelating activity by calcein fluorescence assay; format: physicochemical; conditions: not given
In short: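 Cell-free calcein assay in 20 mM HEPES, 150 mM NaCl, pH 7.3, at 20 °C with orbital stirring. Calcein was quenched with iron(III) for 6 h to maximal quenching. Fluorescence recovery (ex 485/em 520 nm) was followed for 1 h at various chelator concentrations, and the initial dequenching rate was derived from the kinetics. Three independent experiments.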

Row | SMILES | pIC50
20 | O=C(O)c1ccc(O)c(-c2nc(C(=S)NCCOCCOCCNC(=S)c3csc(-c4cc(C(=O)O)ccc4O)n3)cs2)c1 | 7.15

test system: K562; experiment: Antiproliferative activity against human K562 cells at 10 uM after 72 hrs by MTS assay; format: functional; conditions: K562, 72 h; in short: as §1

Row | SMILES | inhibition at 10 µM
21 | O=C(O)c1ccc(O)c(-c2nc(C(=S)NCCOCCOCCNC(=S)c3csc(-c4cc(C(=O)O)ccc4O)n3)cs2)c1 | 2%

test system: HCT-116; experiment: Antiproliferative activity against human HCT116 cells at 10 uM after 72 hrs by MTS assay; format: functional; conditions: HCT-116, 72 h; in short: as §1

Row | SMILES | inhibition at 10 µM
22 | O=C(O)c1ccc(O)c(-c2nc(C(=S)NCCOCCOCCNC(=S)c3csc(-c4cc(C(=O)O)ccc4O)n3)cs2)c1 | 0%

test system: HCT-116; experiment: Antiproliferative activity against human HCT116 cells at 1 uM after 72 hrs by MTS assay; format: functional; conditions: HCT-116, 72 h; in short: as §1

Row | SMILES | inhibition at 1 µM
23 | O=C(O)c1ccc(O)c(-c2nc(C(=S)NCCOCCOCCNC(=S)c3csc(-c4cc(C(=O)O)ccc4O)n3)cs2)c1 | 0%

test system: HT-29; experiment: Antiproliferative activity against human HT-29 cells at 10 uM after 72 hrs by MTS assay; format: functional; conditions: HT-29, 72 h; in short: as §1

Row | SMILES | inhibition at 10 µM
24 | O=C(O)c1ccc(O)c(-c2nc(C(=S)NCCOCCOCCNC(=S)c3csc(-c4cc(C(=O)O)ccc4O)n3)cs2)c1 | 0%

test system: MCF7; experiment: Antiproliferative activity against doxorubicin-resistant human MCF7 cells at 1 uM after 72 hrs by MTS assay; format: functional; conditions: MCF7, 72 h; in short: as §1

Row | SMILES | inhibition at 1 µM
25 | O=C(O)c1ccc(O)c(-c2nc(C(=S)NCCOCCOCCNC(=S)c3csc(-c4cc(C(=O)O)ccc4O)n3)cs2)c1 | 0%

test system: not listed separately; experiment: Antiproliferative activity against human HepaRG cells after 72 hrs by MTT assay; format: functional, cell-based; conditions: not given
In short: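 Proliferating HepaRG cells at day 4 (seeded at 2.5×10⁴/cm² in William's E, 10% FCS, insulin, glutamine, hydrocortisone) were exposed for 72 h to a concentration series, with or without added iron(III) as each line states. Viability was read by MTT (0.5 mg/L as printed) for 3 h in serum-free medium, DMSO-solubilized formazan at 535 nm, expressed as % of control SDH activity.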

Row | SMILES | pIC50
26 | O=C(O)c1ccc(O)c(-c2nc(C(=S)NCCOCCOCCNC(=S)c3csc(-c4cc(C(=O)O)ccc4O)n3)cs2)c1 | 3.94

test system: MCF7; experiment: Antiproliferative activity against human MCF7 cells at 10 uM after 72 hrs by MTS assay; format: functional; conditions: MCF7, 72 h; in short: as §1

Row | SMILES | inhibition at 10 µM
27 | O=C(O)c1ccc(O)c(-c2nc(C(=S)NCCOCCOCCNC(=S)c3csc(-c4cc(C(=O)O)ccc4O)n3)cs2)c1 | 0%

test system: KB; experiment: Antiproliferative activity against human KB cells at 1 uM after 72 hrs by MTS assay; format: functional; conditions: not given; in short: as §1

Row | SMILES | inhibition at 1 µM
28 | O=C(O)c1ccc(O)c(-c2nc(C(=S)NCCOCCOCCNC(=S)c3csc(-c4cc(C(=O)O)ccc4O)n3)cs2)c1 | 0%

test system: PC-3; experiment: Antiproliferative activity against human PC3 cells at 10 uM after 72 hrs by MTS assay; format: functional; conditions: PC-3, 72 h; in short: as §1

Row | SMILES | inhibition at 10 µM
29 | O=C(O)c1ccc(O)c(-c2nc(C(=S)NCCOCCOCCNC(=S)c3csc(-c4cc(C(=O)O)ccc4O)n3)cs2)c1 | 0%
